# According to PMC10955609 (Clinical and Translational Science, 2024):
# Key:
# [1] = test system: imiquimod (IMQ)-induced skin inflammation (TLR7 activation); experiment: IMQ skin challenge: skin perfusion; type: in vivo, human; conditions: for Erythema: GMR of treatment effect vs. placebo (90% CrI): same dosing; for Clinical evaluation of skin reactions (visual grading): vs placebo
# In short: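 Healthy men (12 per arm) took test compound (120 or 100 mg), placebo or prednisolone 20 mg b.i.d. orally for 7 days. From Day 3, 5% imiquimod cream (100 mg) went daily on tape-stripped back skin under 12-mm occlusion chambers for 3 days. Erythema (3D imaging), LSCI perfusion and CEA were read at baseline, 24, 48 and 72 h. Bayesian repeated-measures ANCOVA used log-transformed change from baseline.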
# [2] = test system: imiquimod (IMQ)-induced skin inflammation (TLR7 activation); experiment: Skin suction blister fluid analysis after IMQ challenge; type: in vivo, human; conditions: for Responses of CD8+ T cells and dendritic cells in suction blister fluid: 72 h after start of IMQ challenge; for IMQ-driven IP-10 and MxA in skin suction blister exudate: analysis on Day 6
# In short: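 Suction blisters were raised by negative-pressure device on imiquimod-inflamed back skin at baseline and 24, 48 and 72 h after challenge start. Subjects were healthy men, 12 per arm, on oral twice-daily treatment begun 2 days before challenge. Blister fluid was analysed for immune cell subsets by flow cytometry and for cytokines/chemokines by multiplex immunoassay.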
# [3] = test system: LPS-driven systemic inflammation (TLR4 activation); experiment: Systemic intravenous LPS challenge; type: in vivo, human; conditions: for Mild increase in core temperature after LPS: 2–6 h after i.v. LPS challenge; for LPS-driven increases in systolic blood pressure and pulse rate / Anti-inflammatory cytokine IL-10 after LPS challenge: compared with placebo; for Suppression of circulating TNF-α response vs. placebo / Anti-inflammatory cytokine IL-10 after LPS challenge / LPS-induced increases in IL-8, CRP and procalcitonin / IL-6 (blood): GMR of treatment effect vs. placebo (90% CrI) / TNF-α (blood): GMR of treatment effect vs. placebo (90% CrI): i.v. LPS challenge; for Suppression of circulating TNF-α response vs. placebo: averaged 0.5 to 6 h after LPS; for LPS-induced increases in IL-8, CRP and procalcitonin: vs placebo; for IL-6 (blood): GMR of treatment effect vs. placebo (90% CrI) / TNF-α (blood): GMR of treatment effect vs. placebo (90% CrI): same dosing
# In short: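 On Day 7 of twice-daily oral treatment (12 healthy men per arm), purified E. coli O113 LPS 1 ng/kg in glucose 2.5%–NaCl 0.45% was given as a 2-min i.v. infusion. Hydration infusion ran from 2 h before to 6 h after. Cytokines, acute phase proteins, leukocytes, pulse, blood pressure and temperature were followed from 0.5 to 24 h. Bayesian repeated-measures ANCOVA gave GMR vs placebo (90% CrI).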
# [4] = test system: LPS (TLR4 agonist)-driven cytokine release in whole blood; experiment: Ex vivo whole blood challenge with LPS; type: cell-based, human
# In short: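 Blood was drawn from healthy men, 12 per arm, at two baselines (Day −1, Day 1) and on Day 6 of oral twice-daily dosing. Challenges were run in duplicate at 37°C for 24 h: LPS 0.1 ng/mL or R848 0.35 μg/mL in prefilled culture tubes, and IL-1β 125 ng/mL in sodium heparin tubes. Supernatant cytokines were measured by multiplex immunoassay.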
# [5] = PK in plasma and skin suction blister fluid; type: in vivo, human; conditions: for Individual suction blister fluid versus plasma ratio, geometric mean (CV): Day 6; for Total concentration in blister fluid, geometric mean (CV): Day 6, 2–4 h after drug intake, unchallenged skin
# In short: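 Healthy men, 12 per arm, took test compound orally twice daily for 7 days. Total drug was measured in plasma and suction blister fluid on Day 6, […], and reported as geometric mean (CV). Blister-fluid-to-plasma ratios were calculated per subject.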
# Safety monitoring = type: in vivo, human; conditions: safety analysis set; BAY groups N = 13, prednisolone N = 12; 7 days b.i.d.
# [6] = test system: LPS (TLR4)-driven TNF-α release in whole blood; conditions: 120 mg b.i.d. BAY1834845, 100 mg b.i.d. BAY1830839; ref multiple ascending dose phase I studies; cited from earlier work
# [7] = test system: imiquimod (IMQ)-induced psoriasis; conditions: mice, compared with vehicle; cited from earlier work
# [8] = 120 mg b.i.d. BAY1834845, 100 mg b.i.d. BAY1830839; ref multiple ascending dose phase I studies; cited from earlier work
# IL-1β-induced cytokines = conditions: upregulation in comparison with vehicle control also reported; cited from earlier work
compound,measurement,setting,value
CC(C)(O)CCn1cc2cc(NC(=O)c3cccc(C(F)(F)F)n3)c(C(C)(C)O)cc2n1 [BAY1830839],Erythema: GMR of treatment effect vs. placebo (90% CrI),[1],0.83
same,Erythema: GMR of treatment effect vs. placebo (90% CrI),[1]; listed as BAY 1830839,"0.83 (0.67, 0.99)"
same,Clinical evaluation of skin reactions (visual grading),[1],less severe inflammatory reaction
same,Responses of CD8+ T cells and dendritic cells in suction blister fluid,[2],suppressed
same,IMQ-driven IP-10 and MxA in skin suction blister exudate,[2],strongly suppressed
same,Mild increase in core temperature after LPS,[3],without suppressing
same,LPS-driven increases in systolic blood pressure and pulse rate,[3],suppressed
same,Suppression of circulating TNF-α response vs. placebo,[3],≥ 80%
same,Anti-inflammatory cytokine IL-10 after LPS challenge,[3],did not lead to an increase
same,"LPS-induced increases in IL-8, CRP and procalcitonin",[3],inhibited
same,IL-6 (blood): GMR of treatment effect vs. placebo (90% CrI),[3],"0.26 (0.17, 0.34)"
same,TNF-α (blood): GMR of treatment effect vs. placebo (90% CrI),[3],"0.14 (0.09, 0.19)"
same,Inhibition of TLR4-driven IL-6 in ex vivo whole blood challenge,[4],73%
same,Inhibition of TLR4-driven TNF-α in ex vivo whole blood challenge,[4],75%
same,"Individual suction blister fluid versus plasma ratio, geometric mean (CV)",[5],0.59 (16.2%)
same,"Total concentration in blister fluid, geometric mean (CV)",[5],3.0 (28.3%) mg/L
same,Any treatment-emergent AE,Safety monitoring,8 (61.5%) n (%) of participants
same,Mean suppression of TNFα (TLR4-cytokine release in ex vivo whole blood assay),[6],70%
same,"Severity of psoriasis-like lesions; extent of erythema, skin thickening and scaling",[7],significantly reduced
same,Systemic exposure,[8],4.3 (42.8%) mg/L
"CC(C)(O)c1cc2nn(CCS(C)(=O)=O)cc2cc1NC(=O)c1cccc(C(F)(F)F)n1 [BAY1834845, zabedosertib]",Erythema: GMR of treatment effect vs. placebo (90% CrI),[1],0.75
same,Erythema: GMR of treatment effect vs. placebo (90% CrI),[1]; listed as BAY 1834845,"0.75 (0.60, 0.89)"
same,Clinical evaluation of skin reactions (visual grading),[1],less severe inflammatory reaction
same,Responses of CD8+ T cells and dendritic cells in suction blister fluid,[2],suppressed
same,IMQ-driven IP-10 and MxA in skin suction blister exudate,[2],strongly suppressed
same,Mild increase in core temperature after LPS,[3],without suppressing
same,LPS-driven increases in systolic blood pressure and pulse rate,[3],suppressed
same,Suppression of circulating TNF-α response vs. placebo,[3],≥ 80%
same,Anti-inflammatory cytokine IL-10 after LPS challenge,[3],did not lead to an increase
same,"LPS-induced increases in IL-8, CRP and procalcitonin",[3],inhibited
same,IL-6 (blood): GMR of treatment effect vs. placebo (90% CrI),[3],"0.27 (0.18, 0.36)"
same,TNF-α (blood): GMR of treatment effect vs. placebo (90% CrI),[3],"0.20 (0.13, 0.27)"
same,Inhibition of TLR4-driven IL-6 in ex vivo whole blood challenge,[4],approximately 50%
same,Inhibition of TLR4-driven TNF-α in ex vivo whole blood challenge,[4],approximately 50%
same,"Individual suction blister fluid versus plasma ratio, geometric mean (CV)",[5],0.43 (22.7%)
same,"Total concentration in blister fluid, geometric mean (CV)",[5],2.6 (32.3%) mg/L
same,Mean suppression of TNFα (TLR4-cytokine release in ex vivo whole blood assay),[6],40%
same,"Severity of psoriasis-like lesions; extent of erythema, skin thickening and scaling",[7],significantly reduced
same,Systemic exposure,[8],5.2 (19.4%) mg/L
CC[C@@H]1[C@H](F)C(=O)N[C@@H]1COc1nccc2cc(C(N)=O)c(OC)cc12 [PF‐06650833],Effects on IL-1β-induced cytokines,IL-1β-induced cytokines,weak effects
"C[C@]12C=CC(=O)C=C1CC[C@@H]1[C@@H]2[C@@H](O)C[C@@]2(C)[C@H]1CC[C@]2(O)C(=O)CO [Prednisolone, prednisolone, reference compound]",Erythema: GMR of treatment effect vs. placebo (90% CrI),[1],"0.86 (0.69, 1.02)"
same,Erythema: GMR of treatment effect vs. placebo (90% CrI),[1]; listed as prednisolone,0.86
same,Responses of CD8+ T cells and dendritic cells in suction blister fluid,[2],suppressed
same,Responses of NK cells and classical monocytes in suction blister fluid,"[2]; 72 h post-challenge, after preceding increase up to 48 h",markedly suppressed
same,IMQ-driven IP-10 and MxA in skin suction blister exudate,[2],strongly suppressed
same,Anti-inflammatory cytokine IL-10 after LPS challenge,[3],induced
same,IL-6 (blood): GMR of treatment effect vs. placebo (90% CrI),[3],"0.31 (0.21, 0.41)"
same,TNF-α (blood): GMR of treatment effect vs. placebo (90% CrI),[3],"0.31 (0.20, 0.41)"
